In general, CC50 refers to the concentration giving 50% cytotoxicity. What is called inhibition is the drop in the measured response relative to a control, in per cent. By EC50 is commonly meant the concentration that produces a half-maximal response.

The results in this text go back to ChEMBL document CHEMBL4387709, “Discovery of Quinoline Analogues as Potent Antivirals against Enterovirus D68 (EV-D68)” (J Med Chem, 2019).

For one series, the system named is Influenza B virus. As to the kind of experiment: Antiviral activity against Influenza B virus (B/Brisbane/60/2008) at 10 uM after 2 days by plaque assay. The format is functional, organism-based.
A further series deals with SH-SY5Y. As to the kind of experiment: Cytotoxicity against human SH-SY5Y cells after 3 days by neutral red dye-based photometric method. The settings on record: 72 h. The format is cell-based. The gist of the method: (§1)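 Uninfected cells run as in the CPE assay (33 °C, 3 days, same media) with compound. Viability by neutral red staining and 540 nm absorbance. CC50 from dose-response curves, triplicate experiments.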

Series [1] has as its system RD. Nature of the series: Cytotoxicity against human RD cells after 3 days by neutral red dye-based photometric method. The format is cell-based. The settings on record: rd, 72 h.
The next series concerns A549. As to the kind of experiment: Cytotoxicity against human A549 cells after 3 days by neutral red dye-based photometric method. The format is cell-based. The note with it: a549, 72 h. A digest of the protocol: as §1
The subject of series [2] is RD. Nature of the series: Inhibition of 2C protein in Enterovirus D68 US/KY/14-18953 infected in human RD cells assessed as reduction of viral RNA synthesis at 1 uM measured at 9 hrs post infection by reagent-based RT-qPCR method relative to control. It is filed as cell-based. A digest of the protocol: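 DNase-treated. 1.2 µg reverse-transcribed with oligo(dT)18. qPCR run 95 °C 10 min, then 40 cycles of 95 °C 15 s/60 °C 60 s, with melt curve. Compared with DMSO control, one-way ANOVA, mean of two experiments ± SD.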
For orientation: Real-time PCR tracks product formation cycle by cycle.

Series [3] has as its system RD. As to the kind of experiment: Inhibition of 2C protein in Enterovirus D68 US/KY/14-18953 infected in human RD cells assessed as reduction of VP1 expression at 1 uM measured at 9 hrs post infection by Western blot analysis. It is filed as cell-based. A digest of the protocol:
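Equal protein separated and blotted to PVDF. Probed with rabbit anti-VP1 and mouse anti-GAPDH (1:3,000), HRP secondary, chemiluminescent detection. Mean of two independent experiments ± SD.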
Background: In western blotting, separated proteins are transferred to a membrane and probed.

Series [4] deals with enterovirus D68. As to the kind of experiment: Antiviral activity against Enterovirus D68 US/MO/14-18947 infected in human A172 cells assessed as inhibition of virus-induced cytopathic effect incubated for 5 mins under shaking condition and measured after 3 days by neutral red dye-based photometric method. The note with it: Enterovirus D, US/MO/14-18947, A 172. The format is functional, organism-based. The gist of the method:
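A172 cells (DMEM, 10% FBS) grown ~90% confluent, infected with EV-D68 at ~MOI 0.3 in DMEM/2% FBS/30 mM MgCl2 and kept at 33 °C. P/S and compounds added 1 h later. Brief orbital shaking, then 3-day incubation. Neutral red staining with 540 nm absorbance. EC50 from best-fit dose-response curves in triplicate.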

In another series the test system is Influenza A virus. Nature of the series: Antiviral activity against Influenza A virus (A/California/07/2009(H1N1)) at 10 uM after 2 days by plaque assay. It is filed as functional, organism-based.
Series [5] can be described thus: Selectivity index, ratio of CC50 for human SH-SY5Y cells to EC50 for Enterovirus D68 US/KY/14-18953 infected in human SH-SY5Y cells. It is filed as toxicity, cell-based. The settings on record: read-out: Ratio CC50/EC50. The gist of the method:
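SH-SY5Y cells grown in 50% DMEM/50% F-12 with 10% FBS and 1% P/S to about 90% confluency, then infected at MOI about 1 in DMEM with 2% FBS and 30 mM MgCl2 at 33 °C. Compounds were added after 1 h. Neutral red staining was read at 540 nm after 3 days. CC50 came from uninfected cells under the same conditions. Values were triplicate dose-response fits, and SI = CC50/EC50.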

For series [6], the system named is enterovirus D68. As to the kind of experiment: Antiviral activity against Enterovirus D68 […] infected in human RD cells assessed as inhibition of virus-induced cytopathic effect incubated for 5 mins under shaking condition and measured after 3 days by neutral red dye-based photometric method. The note with it: Enterovirus D. It is filed as functional, organism-based. A digest of the protocol:
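RD cells seeded one day ahead to ~90% confluence, PBS (Mg/Ca) wash, infected at ~MOI 0.01 with EV-D68 in DMEM/2% FBS/30 mM MgCl2 at 33 °C, 5% CO2. Compounds and 1% P/S added after 1 h. Plates shaken ~5 min, held 3 days, viable cells stained with neutral red (66 µg/ml), A540 read. EC50 from dose-response fits, triplicates.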
A general note: Cytopathic effects are the visible damage that an infection or toxin causes in cultured cells.

Molecules are shown by their SMILES. Activity calls are given as the source filed them. The calls are words filed in the database; no cut-off is given here. A value given as a limit tells only on which side of the number the result lay.

Regarding `O=C(NCCN1CCCC1)c1cc(-c2cccs2)nc2ccccc12`, the outcome with Influenza B virus and in the series with Influenza A virus was inactive. The CC50 in the series with SH-SY5Y came out at 93.3 µM; in the series on RD [1] it was 40 µM; with A549, 83.2 µM. Also, the inhibition with RD [2] was more than 99%. Further, the inhibition entry with RD [3] was “Active”. Also, the EC50 with enterovirus D68 [4] was found to be 0.2 µM; with enterovirus D68 [6], 0.07 µM. In addition, the selectivity ratio in series [5] worked out at 933.
